This is an account of results in ChEMBL document CHEMBL4177757, “Tight-Binding Inhibition of Human Monoamine Oxidase B by Chromone Analogs: A Kinetic, Crystallographic, and Biological Analysis” (J Med Chem, 2018).

As a reminder, the Ki is a dissociation constant, usually derived from enzyme kinetics or from competition with a known ligand.

Molecules are shown by their SMILES.

In data set [1] the target is T1, Amine oxidase [flavin-containing] B (Homo sapiens, UniProt P27338).
T1 sequence (P27338 whole entry): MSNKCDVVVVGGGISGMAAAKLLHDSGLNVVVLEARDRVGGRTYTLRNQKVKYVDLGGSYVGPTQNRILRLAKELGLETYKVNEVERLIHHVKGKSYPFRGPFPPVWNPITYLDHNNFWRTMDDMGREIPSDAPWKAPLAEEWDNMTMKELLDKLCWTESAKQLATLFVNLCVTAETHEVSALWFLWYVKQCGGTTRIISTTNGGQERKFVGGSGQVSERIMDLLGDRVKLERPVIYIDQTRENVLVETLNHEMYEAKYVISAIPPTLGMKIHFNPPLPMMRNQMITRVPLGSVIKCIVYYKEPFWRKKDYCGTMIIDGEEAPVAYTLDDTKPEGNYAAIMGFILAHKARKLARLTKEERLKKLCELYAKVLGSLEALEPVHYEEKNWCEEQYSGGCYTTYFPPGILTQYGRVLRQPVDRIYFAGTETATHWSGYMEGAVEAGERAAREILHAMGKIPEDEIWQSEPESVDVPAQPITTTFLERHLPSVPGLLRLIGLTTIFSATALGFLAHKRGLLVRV
The data set can be described thus: Tight-binding competitive inhibition of recombinant human MAO-B expressed in Pichia pastoris using benzylamine as substrate by fluorimetric horseradish peroxidase-Amplex Red-coupled assay.

Data set [2] addresses T2, Amine oxidase [flavin-containing] A (Homo sapiens, UniProt P21397).
T2 sequence (P21397 whole entry): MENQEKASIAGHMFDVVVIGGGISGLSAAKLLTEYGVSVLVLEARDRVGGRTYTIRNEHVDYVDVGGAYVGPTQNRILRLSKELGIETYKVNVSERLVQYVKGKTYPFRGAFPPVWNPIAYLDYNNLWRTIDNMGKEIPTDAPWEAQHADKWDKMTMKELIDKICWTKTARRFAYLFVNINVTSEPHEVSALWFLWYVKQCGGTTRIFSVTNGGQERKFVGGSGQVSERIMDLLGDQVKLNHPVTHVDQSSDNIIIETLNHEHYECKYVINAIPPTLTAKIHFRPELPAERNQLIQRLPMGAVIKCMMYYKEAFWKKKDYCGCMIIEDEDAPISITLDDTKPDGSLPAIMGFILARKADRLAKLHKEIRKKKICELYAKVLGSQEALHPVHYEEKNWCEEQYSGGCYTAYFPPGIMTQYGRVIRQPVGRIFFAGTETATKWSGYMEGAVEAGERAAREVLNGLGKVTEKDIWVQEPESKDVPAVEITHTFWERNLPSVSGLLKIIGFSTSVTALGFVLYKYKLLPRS
Put plainly: Inhibition of recombinant human MAO-A expressed in Pichia pastoris up to 100 uM using kynuramine as substrate by fluorimetric horseradish peroxidase-Amplex Red-coupled assay.

The target of data set [3] is T1, Amine oxidase [flavin-containing] B. Put plainly: Non-competitive inhibition of recombinant human MAO-B expressed in Pichia pastoris using benzylamine as substrate by fluorimetric horseradish peroxidase-Amplex Red-coupled assay. The method, boiled down:
(§1)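 Purified Pichia-expressed human MAO-B, benzylamine substrate, H2O2 detected by HRP-Amplex Red coupling. Initial rates were measured at varying substrate and inhibitor levels. Inhibition mode came from global fits to competitive, mixed, non-competitive and uncompetitive Michaelis-Menten forms, chosen by r², plus double-reciprocal plots ([…] vs 1/[S]).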

The target is the same in data set [4]. Put plainly: Mixed-type inhibition of recombinant human MAO-B expressed in Pichia pastoris using benzylamine as substrate by fluorimetric horseradish peroxidase-Amplex Red-coupled assay. The gist of the method: as §1

On to `O=C(Nc1cccc(F)c1)c1coc2ccccc2c1=O`, for which the Ki in data set [1] amounted to 31 nM. Also, the “inhibition (INH)” value was “Not Active” in data set [2], “Active” in data set [3] and “Active” in data set [4].

For the compound `O=c1c(CNc2cccc(Cl)c2)coc2ccccc12`, the inhibition constant (Ki) in data set [1] was 2930 nM. Also, the “inhibition (INH)” value in data set [2] is on record as “Not Active”.
